Reference: ChEMBL document CHEMBL4513216, “Probing the Open Global Health Chemical Diversity Library for Multistage-Active Starting Points for Next-Generation Antimalarials” (ACS Infect Dis, 2020)

Assay: Toxicity liver stage against HepG2, at 10uM
Format: cell-based
Set-up: test concentration 10 uM, cell line HepG2-A16-CD81EGFP
Conditions: human, HepG2-A16-CD81EGFP cells; read-out: INHIBITION
Method in brief: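 Uninfected HepG2-A16-CD81EGFP cells, 3 × 10^3 per well, 1536-well, plated on prespotted compound at 10 μM final, parasite-free screening media added to match infected plates; puromycin 10 μM positive, DMSO 0.5% negative; run in parallel with 48 h PbLuc assay at 37 °C, 5% CO2; viability by CellTiter-Glo luminescence, normalized to controls.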

Structure (SMILES): COCCN1CCO[C@H]2CCN(C(=O)c3ccnnc3)CC[C@@H]21
- cytotoxicity at 10 µM: 0.196%

Structure (SMILES): Cc1nc(C)n(CC2CN(Cc3cccc(C(N)=O)c3)CCO2)n1 (configuration not stated)
- cytotoxicity at 10 µM: 6.2%

Structure (SMILES): O=C(CCNc1ncccn1)NCCc1ccn(-c2ccccc2)n1
- cytotoxicity at 10 µM: 0.914%

Structure (SMILES): CN(C)CC1[C@H]2CN(C(=O)c3cc(=O)[nH]c4ccc(F)cc34)C[C@@H]12 (some centres not stated)
- cytotoxicity at 10 µM: -6.68%

Structure (SMILES): CN(Cc1ccon1)C(=O)CN1C(=O)OC(C)(C)C1=O
- cytotoxicity at 10 µM: -108%

Structure (SMILES): COc1c(C2CCCN2C(=O)c2ccc(C#N)cc2)c(C)nn1C (configuration not stated)
- cytotoxicity at 10 µM: -1.72%

Structure (SMILES): c1cnc(N2CCCC(NCc3cccc4c3OCCO4)C2)nc1 (configuration not stated)
- cytotoxicity at 10 µM: -8.18%

Structure (SMILES): COc1cccc(COCC(=O)NC(C)c2nnc3n2CCC3)c1 (configuration not stated)
- cytotoxicity at 10 µM: -3.36%

Structure (SMILES): CCCN1CCN(c2ccc(-c3nc(C)no3)cn2)CC1
- cytotoxicity at 10 µM: 8.95%

Structure (SMILES): Cc1nc(-c2ccc(CC(=O)N3CCN(C(=O)C4CC4)CC3)cc2)cs1
- cytotoxicity at 10 µM: 9.86%

Structure (SMILES): CN(CCc1cnn(C)c1)C(=O)C1COc2ccccc2C1 (configuration not stated)
- cytotoxicity at 10 µM: 1.33%

Structure (SMILES): COc1cc(C)c(S(=O)(=O)CC(=O)N(C)C2CC2)cc1OC
- cytotoxicity at 10 µM: -3.81%

Structure (SMILES): CC(C)c1nc(CN(C)C2CCN(CCn3cc(C#N)cn3)C2)no1 (configuration not stated)
- cytotoxicity at 10 µM: -6.29%

Structure (SMILES): Cc1nc(CNC(=O)NC2CCN(c3ncccn3)CC2)cs1
- cytotoxicity at 10 µM: -141%

Structure (SMILES): Cc1ccc2cc(C(=O)NCCN3CCS(=O)(=O)CC3)c(C)nc2c1
- cytotoxicity at 10 µM: 10.5%

Structure (SMILES): COC[C@H]1CNC(=O)[C@@H]2CCN(Cc3ccc(F)cc3)CC[C@H]12
- cytotoxicity at 10 µM: 14.2%

Structure (SMILES): N#Cc1ccc(NC2CCN(c3ncccn3)CC2)cc1C(F)(F)F
- cytotoxicity at 10 µM: 27.5%

Structure (SMILES): O=C1CC(c2ccc(C(F)(F)F)cc2)c2snc(C(=O)O)c2N1 (configuration not stated)
- cytotoxicity at 10 µM: 10.7%

Structure (SMILES): CC(=O)Nc1nc(C(=O)NCc2ccc(N3CCOC(C)C3)nc2)cs1 (configuration not stated)
- cytotoxicity at 10 µM: 0.109%

Structure (SMILES): CCN1CCN(C[C@@H]2CN(c3ncc(Cl)cc3F)C[C@@H]2CO)CC1
- cytotoxicity at 10 µM: -7.06%

Structure (SMILES): O=C(CCNC(=O)c1ccoc1)Nc1c(F)cccc1F
- cytotoxicity at 10 µM: 1.35%

Structure (SMILES): CS(=O)(=O)NCC1CCCN(C(=O)COCc2ccccc2)C1 (configuration not stated)
- cytotoxicity at 10 µM: -7.59%

Structure (SMILES): CCCS(=O)(=O)N1CCC(NC(=O)c2ccc(C)s2)CC1
- cytotoxicity at 10 µM: -11.4%

Structure (SMILES): Cc1cc(C)nc(C2CCN(C(=O)CCn3ncc4ccccc43)C2)n1 (configuration not stated)
- cytotoxicity at 10 µM: -17.3%

Structure (SMILES): Cc1cnc(NCCCN2CCCCC2CO)nc1 (configuration not stated)
- cytotoxicity at 10 µM: -7.17%

Structure (SMILES): Cc1cc(=O)[nH]c(NCCNC(=O)C(c2ccc(F)cc2)N(C)C)n1 (configuration not stated)
- cytotoxicity at 10 µM: -29.5%

Structure (SMILES): CNc1nc(CNC(=O)Nc2cccc(F)c2C)cs1
- cytotoxicity at 10 µM: -5.43%

Structure (SMILES): CCc1ccc(C(COC)NC(=O)c2ccc(C(N)=O)cc2)o1 (configuration not stated)
- cytotoxicity at 10 µM: -2.65%

Structure (SMILES): COc1nn(C)cc1C(=O)NCC1(O)CCOCC1
- cytotoxicity at 10 µM: -14.7%

Structure (SMILES): CN1C[C@@H]2CN(C(=O)NCc3cccc(F)c3)CCC[C@]2(C(=O)O)C1
- cytotoxicity at 10 µM: 1.14%

Structure (SMILES): CN1CCOCC12CCN(Cc1nccs1)CC2
- cytotoxicity at 10 µM: 6.46%

Structure (SMILES): COc1ccc(OC2CCN(C(=O)CCc3n[nH]c(N)n3)CC2)cc1
- cytotoxicity at 10 µM: 1.43%

Structure (SMILES): COc1ccc(OCCNC(=O)CN(C)Cc2nnc(C)n2C)cc1
- cytotoxicity at 10 µM: -10.3%

Structure (SMILES): Cc1ccc(CNC(=O)C2CCCCN2C(=O)OC(C)(C)C)cn1 (configuration not stated)
- cytotoxicity at 10 µM: -0.408%

Structure (SMILES): Cc1nnc(C(C)Nc2cccc(COCC(F)(F)C(F)F)c2)o1 (configuration not stated)
- cytotoxicity at 10 µM: -1.2%

Structure (SMILES): CC(C)COC(C)C(=O)NCc1ccc(OC(C)C)nc1 (configuration not stated)
- cytotoxicity at 10 µM: 2.12%

Structure (SMILES): CC(=O)N1CCC(Cc2cnc(-n3ccnc3)cn2)CC1
- cytotoxicity at 10 µM: -38.8%

Structure (SMILES): CC(C)S(=O)(=O)CC(=O)N(Cc1ccsc1)c1ccccc1
- cytotoxicity at 10 µM: -5.24%

Structure (SMILES): CC(CN1CCC2(CC1)N=C(c1cccnc1)NC2=O)c1ccccc1 (configuration not stated)
- cytotoxicity at 10 µM: 4.5%

Structure (SMILES): Cc1ccc(N2CCCN(C(=O)C(C)OCC3CC3)CC2)nn1 (configuration not stated)
- cytotoxicity at 10 µM: 0.0479%

Structure (SMILES): Cc1nc(C)n(CC2CCCN(CC(=O)NC3CCOCC3)C2)n1 (configuration not stated)
- cytotoxicity at 10 µM: -11.8%

Structure (SMILES): CCc1noc(CC)c1CC(=O)N1CCN(C(=O)C2CCCC2)CC1
- cytotoxicity at 10 µM: -4.78%

Structure (SMILES): Cc1nc(Nc2ncccn2)cc(C2CCCN2C)n1 (configuration not stated)
- cytotoxicity at 10 µM: -16.5%

Structure (SMILES): CCC(CC)CN1CCN(CC(=O)Nc2cccc3nsnc23)CC1
- cytotoxicity at 10 µM: 6.16%

Structure (SMILES): Cc1ccc(S(=O)(=O)NC(=O)CCOCC(C)C)s1
- cytotoxicity at 10 µM: -5.36%

Structure (SMILES): Cc1nc(N2CCOCC2)nc2c1CN(C(=O)C(C)C)CC2
- cytotoxicity at 10 µM: 0.552%

Structure (SMILES): Cc1noc(C)c1CNc1cc(N2CCCC2CO)ncn1 (configuration not stated)
- cytotoxicity at 10 µM: 1.42%

Structure (SMILES): O=C(c1ccno1)N1CCC2(CC1)C(=O)Nc1ccccc12
- cytotoxicity at 10 µM: -134%

Structure (SMILES): Cc1nn(C)c(N2CCOCC2)c1CNC1COc2ccccc2C1 (configuration not stated)
- cytotoxicity at 10 µM: -17.9%

Structure (SMILES): CNC(=O)C1CCC2(CCN(c3nncs3)CC2)CO1 (configuration not stated)
- cytotoxicity at 10 µM: 6.01%

Structure (SMILES): Cn1nc(CN2CCOCC2)c2c1CN(C(=O)c1ccc[nH]1)C2
- cytotoxicity at 10 µM: 8.46%

Structure (SMILES): O=C(NC[C@H]1COCc2nc3cc(F)ccc3n21)c1cccnc1
- cytotoxicity at 10 µM: -1.23%

Structure (SMILES): c1cc2c(cc1C1CCCN1Cc1nnnn1C1CC1)OCCO2 (configuration not stated)
- cytotoxicity at 10 µM: -25.7%

Structure (SMILES): c1nc(N2CCCC2Cn2cncn2)c2ccsc2n1 (configuration not stated)
- cytotoxicity at 10 µM: 14.1%

Structure (SMILES): Cc1cccc(C(C(=O)NCC2(O)CCCCC2)N(C)C)c1 (configuration not stated)
- cytotoxicity at 10 µM: -8.82%

Structure (SMILES): Cc1cnc(N2C[C@@H]3[C@@H](C2)OCC(=O)N3CCN(C)C)nc1
- cytotoxicity at 10 µM: -4.35%

Structure (SMILES): COc1cc(C)nc(N2CCN(C(=O)c3ccccc3C)CC2)n1
- cytotoxicity at 10 µM: -2.18%

Structure (SMILES): CCN(CC)C(=O)c1c(Cl)cnn1CC
- cytotoxicity at 10 µM: -12.3%

Structure (SMILES): Cc1cc2n(n1)CCN(c1nc(N)nc3c1CCNCC3)C2
- cytotoxicity at 10 µM: 7.04%

Structure (SMILES): O=C(c1cccc(-n2cccn2)c1)N1CCCOC(Cn2cccn2)C1 (configuration not stated)
- cytotoxicity at 10 µM: -6.58%

Structure (SMILES): CN(C)c1ccc2c(c1)CN(C(=O)c1ccco1)C2c1cnco1 (configuration not stated)
- cytotoxicity at 10 µM: 31.9%

Structure (SMILES): CC(C)(O)C1CCN(C(=O)Nc2nc(-c3ccccc3)ns2)CC1
- cytotoxicity at 10 µM: 5.68%

Structure (SMILES): CCCc1nnc(NC(C)c2ccc3c(c2)OCCO3)o1 (configuration not stated)
- cytotoxicity at 10 µM: 0.965%

Structure (SMILES): CCCC(=O)N1CCCCC1C(=O)Nc1ccc(-c2nnc[nH]2)cc1 (configuration not stated)
- cytotoxicity at 10 µM: 7.65%

Structure (SMILES): Cc1ccc(NC2CCN(C(=O)CCc3cscn3)CC2)nn1
- cytotoxicity at 10 µM: -9.2%

Structure (SMILES): CC(C(=O)NC1CC1)S(=O)(=O)Cc1csc(-c2cccs2)n1 (configuration not stated)
- cytotoxicity at 10 µM: 9.02%

Structure (SMILES): CCC(C)(NCC(=O)N(c1ccccc1)C(C)C)c1nc(C)cs1 (configuration not stated)
- cytotoxicity at 10 µM: 10.9%

Structure (SMILES): CCOCC1CN(C(=O)c2cscn2)Cc2cnn(CC3CC3)c21 (configuration not stated)
- cytotoxicity at 10 µM: -69.4%

Structure (SMILES): CCCNC(=O)CNc1ccccc1OCCC(=O)OC
- cytotoxicity at 10 µM: 8.95%

Structure (SMILES): O=S(=O)(Cc1ccccc1)NCCc1nnc2n1CCC2
- cytotoxicity at 10 µM: 14.5%

Structure (SMILES): Cc1noc(CN(C)C2CCCN(Cc3noc(C4CC4)n3)C2)n1 (configuration not stated)
- cytotoxicity at 10 µM: -2.19%

Structure (SMILES): CC(C)N1CCC(CC(=O)N2CCN(Cc3nccn3C)CC2)CC1
- cytotoxicity at 10 µM: -3.91%

Structure (SMILES): COCCCC1(CO)CCCN(Cc2cccc(C#N)c2)C1 (configuration not stated)
- cytotoxicity at 10 µM: 4.16%

Structure (SMILES): CC(=O)NC(C)CC(=O)NCc1cccnc1Oc1ccccc1C (configuration not stated)
- cytotoxicity at 10 µM: 11.4%

Structure (SMILES): COCCC(=O)N1CCC2(COCc3cnc(NCC4CC4)nc32)C1 (configuration not stated)
- cytotoxicity at 10 µM: 6.24%

Structure (SMILES): N#Cc1cc(F)c(NCCc2ccc(S(N)(=O)=O)cc2)c(F)c1
- cytotoxicity at 10 µM: -53.9%

Structure (SMILES): Fc1ccc(-c2c[nH]c([C@@H]3COCCN3)n2)cc1
- cytotoxicity at 10 µM: -0.0368%

Structure (SMILES): CCOCC(=O)NCCc1ccc(I)s1
- cytotoxicity at 10 µM: -4.76%

Structure (SMILES): CCCN1CCN(C(=O)c2cnccn2)[C@H]2CS(=O)(=O)C[C@H]21
- cytotoxicity at 10 µM: -19.8%

Structure (SMILES): O=S(=O)(c1ccccc1F)N1CCC(Oc2cccnn2)CC1
- cytotoxicity at 10 µM: 0.388%

Structure (SMILES): CC(CNCc1ccc(F)cc1)Oc1ccccn1 (configuration not stated)
- cytotoxicity at 10 µM: 6.97%

Structure (SMILES): Cc1ccc(N2CCO[C@H]3CN(C(=O)c4cccc(C)n4)C[C@H]32)nn1
- cytotoxicity at 10 µM: 4.94%
